Measurements taken from ChEMBL document CHEMBL1127787, “1,2,3-Triazole-[2',5'-bis-O-(tert-butyldimethylsilyl)-beta-D- ribofuranosyl]-3'-spiro-5"-(4"-amino-1",2"-oxathiole 2",2"-dioxide) (TSAO) analogues: synthesis and anti-HIV-1 activity” (J Med Chem, 1994).

Legend:
MT4 [1] = assay: Tested for the cytotoxic concentration required to reduce the number of viable mock infected MT-4 cells; format: functional; conditions: Homo sapiens
Procedure, shortened: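 Mock-infected MT-4 cells (5 × 10^5/mL) in RPMI-1640 with 10% FCS were exposed to compound dilutions (100 to 0.006 µg/mL). Viable cells were counted by trypan blue at day 5; about 150-200 cells were counted in controls. CC50 is the concentration that reduces viable cell number by 50%.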

Homo sapiens [2] = species on record: Homo sapiens; assay: Inhibition of HIV-1Ba-L replication was measured after 14 days postvirus challenge by HIV-p24 ELISA at the dosage of 3.3 uM concentration in human macrophages; format: functional; conditions: 336 h
Procedure, shortened: (§1)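 Human monocyte/macrophages isolated by 5-day adherence to plastic (10^6 cells/well), >95% pure by esterase and Giemsa staining. Infected with 500 minimal infective doses/well of HIV-1/Ba-L. Compound added from 30 min before virus challenge. Virus excess removed at 48 h and medium renewed with compound. Virus production read by p24 ELISA at day 14. Data are the mean of two independent experiments.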

Homo sapiens [3] = species on record: Homo sapiens; assay: Inhibition of HIV-1Ba-L replication was measured after 14 days postvirus challenge by HIV-p24 ELISA at the dosage of 0.8 uM concentration in human macrophages; format: functional; conditions: 336 h; procedure, shortened: as §1
MT4 [4] = assay: Tested for the inhibitory activity of HIV-2 infected MT-4 cells; format: functional, cell-based; conditions: Homo sapiens
Procedure, shortened: (§2)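 MT-4 cells (5 × 10^5/mL) grown in RPMI-1640 with 10% FCS, 2 mM L-glutamine and 0.075% NaHCO3. Infected with HIV-1 or HIV-2 at 100 CCID50/mL and mixed with compound dilutions (100 to 0.006 µg/mL). After 5 days viable cells were counted by trypan blue staining. EC50 is the concentration that reduces viable-cell loss in infected cultures by 50%.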

Homo sapiens [5] = species on record: Homo sapiens; assay: Inhibition of HIV-1Ba-L replication was measured after 14 days postvirus challenge by HIV-p24 ELISA at the dosage of 0.033 uM concentration in human macrophages; format: functional; conditions: 336 h; procedure, shortened: as §1
Homo sapiens [6] = species on record: Homo sapiens; assay: Inhibition of HIV-1Ba-L replication was measured after 14 days postvirus challenge by HIV-p24 ELISA at the dosage of 0.16 uM concentration in human macrophages; format: functional; conditions: 336 h; procedure, shortened: as §1
MT4 [7] = assay: Tested for the inhibitory activity of HIV-1 infected MT-4 cells; format: functional, cell-based; conditions: Homo sapiens; procedure, shortened: as §2
CCRF-CEM [8] = assay: Tested for the inhibitory activity of virus induced giant cell formation in HIV-1 infected CEM cells; format: functional, cell-based; conditions: Homo sapiens
CCRF-CEM [9] = assay: Tested for the inhibitory activity of virus induced giant cell formation in HIV-2 infected CEM cells; format: functional, cell-based; conditions: Homo sapiens
MT4 [10] = assay: Tested for the ratio between CC50 (MT-4) to EC50 (MT-4); format: functional, Homo sapiens
Homo sapiens [11] = species on record: Homo sapiens; assay: Inhibition of HIV-1Ba-L replication was measured after 14 days postvirus challenge by HIV-p24 ELISA at the dosage of 0.17 uM concentration in human macrophages; format: functional; conditions: 336 h; procedure, shortened: as §1
Homo sapiens [12] = species on record: Homo sapiens; assay: Inhibition of HIV-1Ba-L replication was measured after 14 days postvirus challenge by HIV-p24 ELISA at the dosage of 3.4 uM concentration in human macrophages; format: functional; conditions: 336 h; procedure, shortened: as §1
Homo sapiens [13] = species on record: Homo sapiens; assay: Inhibition of HIV-1Ba-L replication was measured after 14 days postvirus challenge by HIV-p24 ELISA at the dosage of 0.85 uM concentration in human macrophages; format: functional; conditions: 336 h; procedure, shortened: as §1
Homo sapiens [14] = species on record: Homo sapiens; assay: Inhibition of HIV-1Ba-L replication was measured after 14 days postvirus challenge by HIV-p24 ELISA at the dosage of 0.034 uM concentration in human macrophages; format: functional; conditions: 336 h; procedure, shortened: as §1

SMILES	CC50 (MT4 [1]) [nM]	inhibition at 3.3 µM (Homo sapiens [2]) [%]	inhibition at 0.8 µM (Homo sapiens [3]) [%]	EC50 (MT4 [4]) [nM]	inhibition at 0.033 µM (Homo sapiens [5]) [%]	inhibition at 0.16 µM (Homo sapiens [6]) [%]	EC50 (MT4 [7]) [nM]	EC50 (CCRF-CEM [8]) [nM]	EC50 (CCRF-CEM [9]) [nM]	Ratio (MT4 [10])	inhibition at 0.17 µM (Homo sapiens [11]) [%]	inhibition at 3.4 µM (Homo sapiens [12]) [%]	inhibition at 0.85 µM (Homo sapiens [13]) [%]	inhibition at 0.034 µM (Homo sapiens [14]) [%]
CN(C)C(=O)c1cnnn1[C@@H]1O[C@H](CO[Si](C)(C)C(C)(C)C)[C@@]2(OS(=O)(=O)C=C2N)[C@H]1O[Si](C)(C)C(C)(C)C	20000	> 99	> 99	> 30000	0	42	60	120	> 7000	335				
CCCc1cn([C@@H]2O[C@H](CO[Si](C)(C)C(C)(C)C)[C@@]3(OS(=O)(=O)C=C3N)[C@H]2O[Si](C)(C)C(C)(C)C)nn1	> 170000			> 170000			920	1300	> 35000	>185	12	67	42	0
CCOC(=O)c1cn([C@@H]2O[C@H](CO[Si](C)(C)C(C)(C)C)[C@@]3(OS(=O)(=O)C=C3N)[C@H]2O[Si](C)(C)C(C)(C)C)nn1	> 165000	> 99	98	≥ 165000	0	20	790	540	> 165000	>209				
